In one data set the test system is HeLa. In words: Cytotoxicity against human HeLa cells after 3 days by MTT assay. Type of data set: functional, cell-based. The note with it: 72 h. An outline of the steps:
(§1)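 Incubated with sample at 37 °C for 3 or 4 days; viable cell number then estimated by MTT colorimetric assay.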
For orientation: Tetrazolium dyes change colour on reduction, which living cells bring about.

Another data set has as its target Protease (Human immunodeficiency virus 1, UniProt Q9YQ12). In words: Inhibition of HIV1 protease.
Data set [1] deals with K562. The data set can be described thus: Cytotoxicity against human K562 cells after 3 days by MTT assay. In kind it is functional, cell-based. As to conditions: K562, 72 h. The procedure, abridged: as §1
The subject of data set [2] is P388. The data set can be described thus: Cytotoxicity against adriamycin-resistant mouse P388 cells after 3 days by MTT assay. Type of data set: functional, cell-based. The note with it: P388, 72 h. The procedure, abridged: as §1
Data set [3] concerns K562. The data set can be described thus: Cytotoxicity against adriamycin-resistant human K562 cells after 3 days by MTT assay. In kind it is functional, cell-based. The note with it: K562, 72 h. An outline of the steps: as §1
The next data set relates to Mus musculus. The data set can be described thus: Toxicity in mouse at 100 mg/kg, ip. In kind it is organism-based. Also on record: dose 100 mg/kg, route intraperitoneal. The note with it: in vivo.
The subject of a further data set is KB. In words: Cytotoxicity against human KB cells after 3 days by MTT assay. Type of data set: functional, cell-based. The note with it: 72 h. An outline of the steps: as §1
Data set [4] has as its system P388. In words: Cytotoxicity against mouse P388 cells after 3 days by MTT assay. Type of data set: functional, cell-based. As to conditions: P388, 72 h. The procedure, abridged: as §1
The next data set has as its system B16. The data set can be described thus: Cytotoxicity against mouse B16 cells after 3 days by MTT assay. Type of data set: functional, cell-based. As to conditions: B16, 72 h. An outline of the steps: as §1

As usually defined, the IC50 is the concentration at which inhibition is half-maximal.

≈ marks a conversion by molar mass, not a printed value.

Chain of Protease (Q9YQ12 whole entry): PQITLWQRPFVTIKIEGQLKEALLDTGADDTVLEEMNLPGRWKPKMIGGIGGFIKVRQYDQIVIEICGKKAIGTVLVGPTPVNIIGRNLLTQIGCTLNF

Take `CC(=O)O[C@@H]1[C@@H](O)[C@@H](O)[C@H](Oc2cc3c(=O)oc4c(O)c(O)cc5c(=O)oc(c2O)c3c45)O[C@H]1C`: the IC50 is 76 µg/mL (≈ 155 µM) in the data set on HeLa; 22.4 µM on Protease; 80 µg/mL (≈ 163 µM) in the data set with K562 [1]; 19 µg/mL (≈ 38.7 µM) in the data set with P388 [2]; 56 µg/mL (≈ 114 µM) in the data set with K562 [3]; 61 µg/mL (≈ 124 µM) in the data set with KB. Further, the IC50 with P388 [4] and in the data set on B16 was 52 µg/mL (≈ 106 µM) in each case. In addition, the Activity entry in the data set with Mus musculus is reported as “Non-toxic”.
In the case of `C[C@@H]1O[C@@H](Oc2cc3c(=O)oc4c(O)c(O)cc5c(=O)oc(c2O)c3c45)[C@H](O)[C@H](O)[C@H]1O` [ESCHWEILENOL C], the IC50 was 86.5 µg/mL (≈ 193 µM) with HeLa; 10.7 µM against Protease; 82 µg/mL (≈ 183 µM) in the data set on K562 [1]; 53 µg/mL (≈ 118 µM) in the data set on P388 [2]; 67 µg/mL (≈ 149 µM) with K562 [3]; 98 µg/mL (≈ 219 µM) in the data set with KB. Besides, the figures for the IC50 with P388 [4] and with B16 were 62 µg/mL (≈ 138 µM) and 88 µg/mL (≈ 196 µM), respectively.

(Values after ChEMBL document CHEMBL1150692, “Isolation and synthesis of a new bioactive ellagic acid derivative from Combretum yunnanensis” (J Nat Prod, 2003).)
